This is a sample that favours compounds with a hit; in the whole collection about 2.2% have one here.
FID counter: displaces DNA intercalator in HCV helicase counter-screen. hit rate 0.17% among 290,000. inhibition, % at 7.9 µM. DNA fluorescent intercalator displacement, fluorescence; in the data active means inhibition above about 37%;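 further: 0% = vehicle and 100% = reference compound; higher means more ethidium bromide displaced from hairpin DNA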
HCV core dimer: blocks dimerization of HCV core protein; TR-FRET GST/Flag-core106 dimerization, 1536-well; inhibition, % at 5 µM; hit rate 0.33% among 300,000; AID 1899;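 active means inhibition above the mean of all tested compounds plus 3 SD, set per screening campaign, cut at about 45% in these data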
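Assay system – GST-tagged and Flag-tagged HCV core protein residues 1-106 · Quantity – core106 proteins, GST 13.5 nM and Flag 17 nM · Benchmarks – unlabelled core106 and no-GST-core106 wells · Read-out basis – percent inhibition of core106 dimerization signal · Detection – time-resolved FRET, ex 340 nm, em 617 and 671 nm · Schedule – 4 h at 22.5 °C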
GRK2 aptamer HTS: blocks RNA aptamer binding to human GRK2; inhibition of aptamer binding, % at 10 µM; AID 488847; bead flow cytometry, FAM-aptamer displacement from GRK2; hit rate 0.59% among 330,000; P25098;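 active means inhibition of aptamer binding above 40%, roughly 3 SD of noise, on plates passing a quality check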;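 further: median bead fluorescence of bound FAM aptamer so fluorescent compounds give negative values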
Target sequence (P25098 whole entry, looked up): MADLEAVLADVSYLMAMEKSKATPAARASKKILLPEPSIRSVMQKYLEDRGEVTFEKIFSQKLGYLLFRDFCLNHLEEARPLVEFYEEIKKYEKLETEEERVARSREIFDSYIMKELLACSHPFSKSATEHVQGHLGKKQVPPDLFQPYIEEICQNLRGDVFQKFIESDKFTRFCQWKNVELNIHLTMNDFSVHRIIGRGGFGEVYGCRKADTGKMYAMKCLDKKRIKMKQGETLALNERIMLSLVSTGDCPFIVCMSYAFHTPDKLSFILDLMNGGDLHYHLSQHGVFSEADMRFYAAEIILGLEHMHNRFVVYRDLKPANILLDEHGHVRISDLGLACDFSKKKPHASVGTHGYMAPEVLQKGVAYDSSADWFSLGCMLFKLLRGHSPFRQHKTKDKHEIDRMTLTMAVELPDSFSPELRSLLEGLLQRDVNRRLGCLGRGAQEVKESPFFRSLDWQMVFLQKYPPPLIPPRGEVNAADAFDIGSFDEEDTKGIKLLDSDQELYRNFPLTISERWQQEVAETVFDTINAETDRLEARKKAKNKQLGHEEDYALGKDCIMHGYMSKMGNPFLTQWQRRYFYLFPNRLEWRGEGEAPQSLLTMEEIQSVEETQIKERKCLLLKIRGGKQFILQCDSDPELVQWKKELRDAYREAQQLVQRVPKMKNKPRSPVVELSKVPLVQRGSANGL
DAGLB inh: blocks human DAGLB lipase activity. Q8NCG7. AID 504411. inhibition, % at 5.17 µM. hit rate 0.059% among 340,000. HEK293T DAGLB membrane lysate, EnzChek fluorogenic substrate; in the data active means inhibition above about 34%;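 further: 0% = enzyme with vehicle and 100% = wells lacking enzyme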
NS3 helicase inh: inhibitors of Hepatitis C virus NS3 helicase; NS3 helicase DNA unwinding, Cy5 molecular beacon fluorescence; hit rate 0.56% among 290,000; AID 1800; inhibition, % at 10.9 µM;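 active means inhibition above the mean of all tested compounds plus 3 SD, set per campaign, cut at about 35% in these data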;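 further: 0% = DMSO wells and 100% = thioflavine S control wells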
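Compound dosing – single dose, 10.9 µM nominal final, DMSO 0.8% final · System – NS3 helicase fragment of HCV · Buffer or medium – MOPS pH 6.5, MgCl2, DTT, Tween20, BSA · Signal – Cy5 beacon fluorescence read at start and 1 h · Also added – annealed dual-labelled DNA beacon duplex, ATP-started · Schedule – 1 h at 25 °C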
GPR7 antag: antagonists of human GPR7 (neuropeptides B/W receptor 1) | P48145 | GPR7-expressing cells, fluorescence antagonist assay | inhibition, % at 4.4 µM | hit rate 1.1% among 290,000 | AID 1861; in the data active means inhibition above about 16%, passing the limit was not always enough;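 further: cells stimulated with the agonist NPW; 0% = agonist with vehicle and 100% = vehicle without agonist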
* marks the source's active call; other numbers are inactive results; / = not tested or not shown.

SMILES | FID counter | HCV core dimer | GRK2 aptamer HTS | DAGLB inh | NS3 helicase inh | GPR7 antag
CCOc1ccc(CN2CCC(n3nccc3NC(=O)CCCc3ccccc3)CC2)cc1 | 38.2* | 2.7 | 0.0 | 2.1 | -39.5 | 9.2
Cc1cccc(-c2ncc(CN3CCN(C4CCCC4)C(CCO)C3)cn2)c1 (stereo unspecified) | 4.2 | -3.6 | 0.0 | -1.3 | -1.4 | 8.5
N#Cc1nccnc1S(=O)(=O)c1cccs1 | 1.4 | -2.3 | 1.0 | / | -3.6 | 18.3*
COc1ccc(NC(=S)/N=C(\N)Nc2nc(C)c3ccc(C)cc3n2)cc1 | -11.9 | 12.7 | 1.0 | 0.3 | -25.4 | 13.2
CC(C)Cn1c(-c2ccco2)csc1=Nc1cccnc1 | -18.3 | 50.1* | 7.0 | 2.8 | 31.3 | 3.1
CCOC(=O)C1(Cc2ccccc2C(F)(F)F)CCN(C2CCN(C(C)C)CC2)CC1 | 44.7* | 0.7 | 0.0 | 0.4 | -45.4 | -3.1
Cc1occc1-c1nnc(-c2cc([N+](=O)[O-])cc([N+](=O)[O-])c2)o1 | -0.1 | 49.0* | 1.0 | / | 5.5 | -1.5
COc1ccc(C2C(C#N)=C3NC(=O)c4c(sc5c4CCCCC5)N3C3=C2C(=O)CC(C)(C)C3)cc1 (stereo unspecified) | -21.6 | 46.0* | 2.0 | 19.6 | 24.2 | 0.4
CC(C)(C)C1CCC2(CC1)Nc1cccc3cccc(c13)N2 | -2.5 | 69.7* | 0.0 | 9.7 | -8.1 | 16.1
CCN(CC)c1nc2cc(OC)ccc2cc1C#N | -5.0 | 54.7* | 0.0 | -9.3 | -0.6 | -12.6
C/C(=N/NC(=O)Nc1ccccc1)c1ccc(C)cc1 | -1.5 | 0.8 | 2.0 | -5.5 | -1.0 | -11.8
CCCc1nc(SCC(=O)Nc2nnc(CC)s2)c2c(=O)n(C)c(=O)n(C)c2n1 | -8.1 | -3.8 | 0.0 | -0.6 | 1.4 | -3.9
O=C1CCc2cc(NS(=O)(=O)c3cc(F)ccc3F)cc3c2N1CC3 | / | -1.1 | 7.0 | 3.8 | / | /
CSc1nc(NCCCN(C)C)c2c3c(sc2n1)CN(C)CC3 | 41.9* | / | 0.0 | / | -31.8 | -1.0
Cc1cc(C(c2ccc(O)cc2)c2cc(C)c(O)cc2C)c(C)cc1O | -3.4 | -2.0 | / | 1.6 | -2.2 | 58.1*
COc1cccc2c1C(=O)c1c(O)c3c(c(O)c1C2=O)C[C@@](O)(C(=O)CO)C[C@@H]3O[C@H]1C[C@H](N)[C@H](O)[C@H](C)O1 | 58.6* | -14.8 | 27.0 | -6.7 | 8.2 | 4.9
CCc1ccc(NC(=O)C2CCN(S(=O)(=O)c3ccc4c(c3)CC(C)N4C(C)=O)CC2)cc1 (stereo unspecified) | -47.9 | 20.5 | 1.0 | -1.5 | 19.2 | 20.9*
O=S(=O)(c1ccc(NC(=S)N/N=C/c2c3ccccc3cc3ccccc23)cc1)N1CCOCC1 | -4.3 | 55.9* | 8.0 | 0.8 | -0.6 | -3.6
Cc1oc(C)c2c(=O)ccc3c(c12)OC(N)=C(C#N)C3c1ccc(F)cc1 (stereo unspecified) | -14.2 | 46.1* | 4.0 | -0.9 | 31.4 | 7.7
Cc1ccc([N+](=O)[O-])cc1NC(=O)Cc1cccs1 | -5.3 | 54.1* | 2.0 | 2.8 | 23.2 | -2.6
CC(C)(C)OC(=O)NCCCC[C@H](NC(=O)c1nc[nH]c1C(=O)N1CCN(c2ccccc2)CC1)C(=O)OC(C)(C)C | / | -4.5 | 1.0 | 3.6 | / | /
COc1ccc(CN(C)C(=O)COC(=O)c2ccc(-c3ccccc3)cc2)c(OC)c1OC | / | / | / | -5.1 | / | /
O=C(c1c(Cl)nc2sccn12)N1CCN(c2cccc(Cl)c2)CC1 | -5.8 | 0.2 | 1.0 | -1.5 | -3.1 | 15.4*
COC(=O)c1cc(COc2ccc3c(c2)oc(=O)c2ccccc23)c(C)o1 | -2.0 | 51.3* | 4.0 | 1.5 | 1.8 | -10.0
O=C(NCCc1ccccc1)c1ccc(-n2cnnn2)cc1 | -3.5 | -3.1 | 0.0 | -4.0 | -1.3 | 18.2*
SMILES | FID counter | HCV core dimer | GRK2 aptamer HTS | DAGLB inh | NS3 helicase inh | GPR7 antag
COc1ccc2c(c1)-c1c(ssc1=S)C(C)(C)N2 | 5.7 | -13.6 | 1.0 | 36.1* | 1.3 | -7.1
Cc1ccn2cc(-c3ccc4c(c3)NC(=O)CO4)nc2c1 | 4.1 | -13.7 | 0.0 | -1.3 | -6.8 | 16.9*
CCc1ccc(-c2nc(CN3CCC(C(=O)N4CCN(c5ccccc5)CC4)CC3)c(C)o2)cc1 | 25.1 | -0.9 | 0.0 | 0.0 | -53.5 | 23.4*
COc1ccc(C2CC(c3ccccc3)=NN2c2ccc(C(N)=O)cc2)cc1 (stereo unspecified) | -24.0 | 9.3 | 0.0 | 0.3 | -30.5 | -17.7
CN(CCOc1ccc(-c2ccn(S(=O)(=O)c3c(Cl)cccc3Cl)n2)cc1)c1ccccn1 | -3.4 | -7.3 | 0.0 | -6.3 | 0.7 | -2.5
NC(=N\N=Cc1ccco1)/C(N)=N/N=Cc1ccco1 | / | / | / | 1.3 | / | /
CCN(CC)c1ccc2c(Cl)c(Br)c(=O)oc2c1 | -3.9 | -91.4 | 2.0 | -16.4 | 11.7 | 41.0*
COc1cc(C(=O)O/N=C2/C=C(C)C(=O)C=C2C)cc(OC)c1OC | -1.4 | -7.3 | 1.0 | 0.5 | 10.0 | 5.2
COc1ccc(C=C2CS(=O)(=O)CC(=Cc3ccc(OC)cc3)C2=O)cc1 | / | / | / | 0.7 | / | /
COc1cc(CCCN2C(N)=NC[C@@H]2Cc2ccccc2)cc(OC)c1OC | / | -22.0 | 0.0 | -1.8 | / | /
COc1ccc(NC2CC(=O)N(c3ccc(C(=O)O)cc3)C2=O)cc1 (stereo unspecified) | -2.0 | -2.3 | 0.0 | 1.1 | 20.5 | 1.8
COC/C=C/C1=CC2=CC(=O)C(C)(OC(=O)c3cccs3)C(=O)C2=CO1 (stereo unspecified) | / | 42.1 | 0.0 | / | / | /
N#CCCN(C(=O)COC(=O)c1n[nH]c2ccccc12)c1ccccc1 | / | / | 0.0 | 3.1 | / | /
COc1c(F)c(F)c(C(=O)Nc2ccccc2N2CCN(C(C)=O)CC2)c(F)c1F | -13.8 | 47.3* | 3.0 | -0.6 | 1.2 | -8.8
O=C1c2c(O)cccc2Cc2cccc(O)c21 | / | 58.5* | 3.0 | -1.6 | / | /
COC(=O)c1c(NC(=O)CN2C(=O)NC3(CCC(C)CC3)C2=O)sc2c1CCC2 (stereo unspecified) | / | / | 4.0 | -5.8 | / | /
COc1ccc(-c2cc(C(=O)Nc3cccc(Cl)c3)no2)cc1 | -12.9 | -7.4 | 0.0 | -4.1 | 5.1 | -24.3
O=C(Cc1coc2cc3c(cc12)CCC3)OCc1cc(=O)n2c(n1)sc1ccccc12 | -2.2 | 57.4* | 5.0 | -5.5 | 12.8 | -13.2
O=C(c1ccco1)[C@@H]1[C@@H]2C(=O)N(c3ccc(Br)cc3)C(=O)[C@@H]2C2c3ccccc3C=CN21 (stereo partly specified) | -27.1 | / | / | 3.4 | 42.8* | -9.2
O=C(Nc1ccc(C2=NCCN2)cc1)c1ccc(C(=O)Nc2ccc(C3=NCCN3)cc2)c(Cl)c1 | 36.7* | 22.0 | 0.0 | 3.0 | -61.3 | -8.8
CCC1CCCCN1C(=O)COc1ccc2c3c(c(=O)oc2c1)CCC3 (stereo unspecified) | / | / | 3.0 | 2.8 | / | /
C=CCNC(=O)C(=O)Nc1ccc2c(c1)N(S(=O)(=O)c1cccs1)CCC2 | / | 1.2 | 0.0 | -1.2 | / | /
